Measured values taken from ChEMBL document CHEMBL1139884, “Structure-based design, synthesis, and A-site rRNA cocrystal complexes of functionally novel aminoglycoside antibiotics: C2" ether analogues of paromomycin” (2007).
Values after ≈ are worked out from the molar mass of the structure shown. Active and inactive are the calls of the source. No cut-off for these calls is given here.

Experiments:
Mus musculus [1] = experiment: Survival of Staphylococcus aureus Smith infected BALB/c mouse assessed as septicemia protection at 19 mg/kg, sc administered at 1 hr and 3 hrs postinfection after 2 weeks; format: functional, organism-based; design: dose 19 mg/kg
Method in brief: (§1)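 Female Balb/c mice (16-18 g), acclimated one week, 10 per group. Infection IP with 0.5 mL of 10^6 S. aureus (mouse-passaged Smith strain) in 10% hog gastric mucin. Compound dissolved in water, given subcutaneously in 0.5 mL at 1 h and 3 h post-infection as serial 2-fold dilutions from 75 to 0.125 mg/kg. Amikacin and neomycin served as control groups. Moribund mice counted per group; observation over two weeks.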

Mus musculus [2] = experiment: Survival of Staphylococcus aureus Smith infected BALB/c mouse assessed as septicemia protection at 9.4 mg/kg, sc administered at 1 hr and 3 hrs postinfection after 2 weeks; format: functional, organism-based; design: dose 9.4 mg/kg; method in brief: as §1
Mus musculus [3] = experiment: Survival of Staphylococcus aureus Smith infected BALB/c mouse assessed as septicemia protection at 38 mg/kg, sc administered at 1 hr and 3 hrs postinfection after 2 weeks; format: functional, organism-based; design: dose 38 mg/kg; method in brief: as §1
Staphylococcus aureus [4] = experiment: Antimicrobial activity against Staphylococcus aureus ATCC 13709 after 20 to 24 hrs; format: functional
Method in brief: (§2)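 Broth microdilution in duplicate; compound in 2.5% DMSO in water, overnight culture added to a final inoculum of about 10^2-10^3 CFU/well. Growth read as A595 after 20-24 h at 37°C, relative to a no-compound well. MIC reported as a range: complete inhibition at the higher concentration, viable cells at the lower. Ampicillin and tetracycline are the positive controls.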

Mus musculus [5] = experiment: Survival of Staphylococcus aureus Smith infected BALB/c mouse assessed as septicemia protection at 2.3 mg/kg, sc administered at 1 hr and 3 hrs postinfection after 2 weeks; format: functional, organism-based; design: dose 2.3 mg/kg; method in brief: as §1
Mus musculus [6] = experiment: Survival of Staphylococcus aureus Smith infected BALB/c mouse assessed as septicemia protection at 4.7 mg/kg, sc administered at 1 hr and 3 hrs postinfection after 2 weeks; format: functional, organism-based; design: dose 4.7 mg/kg; method in brief: as §1
Mus musculus [7] = experiment: Survival of Staphylococcus aureus Smith infected BALB/c mouse assessed as septicemia protection at 75 mg/kg, sc administered at 1 hr and 3 hrs postinfection after 2 weeks; format: functional, organism-based; design: dose 75 mg/kg; method in brief: as §1
Escherichia coli = experiment: Antimicrobial activity against Escherichia coli ATCC 25922 after 20 to 24 hrs; format: functional; method in brief: as §2
Mus musculus [8] = experiment: Survival of Staphylococcus aureus Smith infected BALB/c mouse assessed as septicemia protection at 1.2 mg/kg, sc administered at 1 hr and 3 hrs postinfection after 2 weeks; format: functional, organism-based; design: dose 1.2 mg/kg; method in brief: as §1
Staphylococcus aureus [9] = experiment: Septicemia protection in Staphylococcus aureus Smith infected sc dosed BALB/c mouse after 2 weeks; format: functional; conditions: 336 h; method in brief: as §1
Mus musculus [10] = experiment: Survival of Staphylococcus aureus Smith infected BALB/c mouse assessed as septicemia protection at 0.50 mg/kg, sc administered at 1 hr and 3 hrs postinfection after 2 weeks; format: functional, organism-based; design: dose 0.5 mg/kg; method in brief: as §1

SMILES	MIC (Staphylococcus aureus [4])	MIC (Escherichia coli)	other results
NC[C@@H]1O[C@H](O[C@H]2[C@@H](OCCNCc3cccnc3)[C@H](O[C@@H]3[C@@H](O)[C@H](N)C[C@H](N)[C@H]3O[C@H]3O[C@H](CO)[C@@H](O)[C@H](O)[C@H]3N)O[C@@H]2CO)[C@H](N)[C@@H](O)[C@@H]1O	< 1.5 µg/mL	12 µg/mL (≈ 16 µM)	Activity (Mus musculus [1]): Active; Activity (Mus musculus [2]): Active; Activity (Mus musculus [3]): Active; Activity (Mus musculus [5]): Active; Activity (Mus musculus [6]): Active; Activity (Mus musculus [7]): Active; Activity (Mus musculus [8]): Active
NC[C@@H]1O[C@H](O[C@H]2[C@@H](OCCNCc3nc4ccccc4[nH]3)[C@H](O[C@@H]3[C@@H](O)[C@H](N)C[C@H](N)[C@H]3O[C@H]3O[C@H](CO)[C@@H](O)[C@H](O)[C@H]3N)O[C@@H]2CO)[C@H](N)[C@@H](O)[C@@H]1O	> 100 µg/mL	> 100 µg/mL	
CN(C)CCO[C@H]1[C@H](O[C@@H]2[C@@H](O)[C@H](N)C[C@H](N)[C@H]2O[C@H]2O[C@H](CO)[C@@H](O)[C@H](O)[C@H]2N)O[C@H](CO)[C@H]1O[C@H]1O[C@@H](CN)[C@@H](O)[C@H](O)[C@H]1N	6 µg/mL (≈ 8.74 µM)	12 µg/mL (≈ 17.5 µM)	
N[C@H]1[C@@H](O[C@H]2[C@H](O[C@@H]3O[C@H](CO)[C@@H](O)[C@H]3O)[C@@H](O)[C@H](N)C[C@@H]2N)O[C@H](CO)[C@@H](O)[C@@H]1O	> 100 µg/mL	> 100 µg/mL	
NC[C@@H]1O[C@H](O[C@H]2[C@@H](OCCNCC3CCCNC3)[C@H](O[C@@H]3[C@@H](O)[C@H](N)C[C@H](N)[C@H]3O[C@H]3O[C@H](CO)[C@@H](O)[C@H](O)[C@H]3N)O[C@@H]2CO)[C@H](N)[C@@H](O)[C@@H]1O (stereo partly drawn)	3 µg/mL (≈ 3.97 µM)	1.5 µg/mL (≈ 1.98 µM)	
N[C@H]1[C@@H](O[C@H]2[C@H](O[C@@H]3O[C@H](CO)[C@@H](O)[C@H]3OCCNCCc3ccccc3)[C@@H](O)[C@H](N)C[C@@H]2N)O[C@H](CO)[C@@H](O)[C@@H]1O	12 µg/mL (≈ 19.9 µM)	> 100 µg/mL	
NC[C@@H]1O[C@H](O[C@H]2[C@@H](O)[C@H](O[C@@H]3[C@@H](O)[C@H](N)C[C@H](N)[C@H]3O[C@H]3O[C@H](CO)[C@@H](O)[C@H](O)[C@H]3N)O[C@@H]2CO)[C@H](N)[C@@H](O)[C@@H]1O [PAROMOMYCIN]	1 µg/mL (≈ 1.62 µM)	3 µg/mL (≈ 4.87 µM)	
NCCO[C@H]1[C@H](O[C@@H]2[C@@H](O)[C@H](N)C[C@H](N)[C@H]2O[C@H]2O[C@H](CO)[C@@H](O)[C@H](O)[C@H]2N)O[C@H](CO)[C@H]1O[C@H]1O[C@@H](CN)[C@@H](O)[C@H](O)[C@H]1N	2 µg/mL (≈ 3.04 µM)	12 µg/mL (≈ 18.2 µM)	
NC[C@@H]1O[C@H](O[C@H]2[C@@H](OCCNC3CCNCC3)[C@H](O[C@H]3C(O[C@H]4O[C@H](CO)[C@@H](O)[C@H](O)[C@H]4N)[C@@H](N)C[C@@H](N)[C@@H]3O)O[C@@H]2CO)[C@H](N)[C@@H](O)[C@@H]1O (stereo partly drawn)	2 µg/mL (≈ 2.7 µM)	25 µg/mL (≈ 33.7 µM)	
NC[C@@H]1O[C@H](O[C@H]2[C@@H](OCCNCc3ccnc(N)c3)[C@H](O[C@@H]3[C@@H](O)[C@H](N)C[C@H](N)[C@H]3O[C@H]3O[C@H](CO)[C@@H](O)[C@H](O)[C@H]3N)O[C@@H]2CO)[C@H](N)[C@@H](O)[C@@H]1O	0.6 µg/mL (≈ 0.784 µM)	6 µg/mL (≈ 7.84 µM)	
NCCCNCCO[C@H]1[C@H](O[C@@H]2[C@@H](O)[C@H](N)C[C@H](N)[C@H]2O[C@H]2O[C@H](CO)[C@@H](O)[C@H](O)[C@H]2N)O[C@H](CO)[C@H]1O	6 µg/mL (≈ 10.8 µM)	6 µg/mL (≈ 10.8 µM)	
NC[C@@H]1O[C@H](O[C@H]2[C@@H](OCCCCCc3ccccc3)[C@H](O[C@@H]3[C@@H](O)[C@H](N)C[C@H](N)[C@H]3O[C@H]3O[C@H](CO)[C@@H](O)[C@H](O)[C@H]3N)O[C@@H]2CO)[C@H](N)[C@@H](O)[C@@H]1O	3 µg/mL (≈ 3.94 µM)	10 µg/mL (≈ 13.1 µM)	
NC[C@@H]1O[C@H](O[C@H]2[C@@H](OCCNCc3ccccc3)[C@H](O[C@@H]3[C@@H](O)[C@H](N)C[C@H](N)[C@H]3O[C@H]3O[C@H](CO)[C@@H](O)[C@H](O)[C@H]3N)O[C@@H]2CO)[C@H](N)[C@@H](O)[C@@H]1O	3 µg/mL (≈ 4.01 µM)	3 µg/mL (≈ 4.01 µM)	
NC[C@@H]1O[C@H](O[C@H]2[C@@H](OCCNCCc3ccc4ccccc4c3)[C@H](O[C@@H]3[C@@H](O)[C@H](N)C[C@H](N)[C@H]3O[C@H]3O[C@H](CO)[C@@H](O)[C@H](O)[C@H]3N)O[C@@H]2CO)[C@H](N)[C@@H](O)[C@@H]1O	1 µg/mL (≈ 1.23 µM)	10 µg/mL (≈ 12.3 µM)	
NC[C@@H]1O[C@H](O[C@H]2[C@@H](OCCNCCc3cccnc3)[C@H](O[C@@H]3[C@@H](O)[C@H](N)C[C@H](N)[C@H]3O[C@H]3O[C@H](CO)[C@@H](O)[C@H](O)[C@H]3N)O[C@@H]2CO)[C@H](N)[C@@H](O)[C@@H]1O	< 1.5 µg/mL	12 µg/mL (≈ 15.7 µM)	
NC[C@@H]1O[C@H](O[C@H]2[C@@H](OCCNCCc3ccc(-c4ccccc4)cc3)[C@H](O[C@@H]3[C@@H](O)[C@H](N)C[C@H](N)[C@H]3O[C@H]3O[C@H](CO)[C@@H](O)[C@H](O)[C@H]3N)O[C@@H]2CO)[C@H](N)[C@@H](O)[C@@H]1O	5 µg/mL (≈ 5.96 µM)	20 µg/mL (≈ 23.8 µM)	
NCCO[C@H]1[C@H](O[C@@H]2[C@@H](O)[C@H](N)C[C@H](N)[C@H]2O[C@H]2O[C@H](CO)[C@@H](O)[C@H](O)[C@H]2N)O[C@H](CO)[C@H]1O	12 µg/mL (≈ 24.1 µM)	6 µg/mL (≈ 12 µM)	
NC[C@@H]1O[C@H](O[C@H]2[C@@H](OCCNc3ccccn3)[C@H](O[C@@H]3[C@@H](O)[C@H](N)C[C@H](N)[C@H]3O[C@H]3O[C@H](CO)[C@@H](O)[C@H](O)[C@H]3N)O[C@@H]2CO)[C@H](N)[C@@H](O)[C@@H]1O	2 µg/mL (≈ 2.72 µM)	12 µg/mL (≈ 16.3 µM)	
NC[C@@H]1O[C@H](O[C@H]2[C@@H](OCCCc3ccccc3)[C@H](O[C@@H]3[C@@H](O)[C@H](N)C[C@H](N)[C@H]3O[C@H]3O[C@H](CO)[C@@H](O)[C@H](O)[C@H]3N)O[C@@H]2CO)[C@H](N)[C@@H](O)[C@@H]1O	3 µg/mL (≈ 4.09 µM)	20 µg/mL (≈ 27.3 µM)	
NC[C@@H]1O[C@H](O[C@H]2[C@@H](OCCNc3cccnc3)[C@H](O[C@@H]3[C@@H](O)[C@H](N)C[C@H](N)[C@H]3O[C@H]3O[C@H](CO)[C@@H](O)[C@H](O)[C@H]3N)O[C@@H]2CO)[C@H](N)[C@@H](O)[C@@H]1O	< 1.5 µg/mL	12 µg/mL (≈ 16.3 µM)	
NC[C@@H]1O[C@H](O[C@H]2[C@@H](OCCNC3CCCNC3)[C@H](O[C@@H]3[C@@H](O)[C@H](N)C[C@H](N)[C@H]3O[C@H]3O[C@H](CO)[C@@H](O)[C@H](O)[C@H]3N)O[C@@H]2CO)[C@H](N)[C@@H](O)[C@@H]1O (stereo partly drawn)	3 µg/mL (≈ 4.04 µM)	1.5 µg/mL (≈ 2.02 µM)	
NC[C@@H]1O[C@H](O[C@H]2[C@@H](OCCNCCc3ccccc3)[C@H](O[C@@H]3[C@@H](O)[C@H](N)C[C@H](N)[C@H]3O[C@H]3O[C@H](CO)[C@@H](O)[C@H](O)[C@H]3N)O[C@@H]2CO)[C@H](N)[C@@H](O)[C@@H]1O	0.3 µg/mL (≈ 0.393 µM)	3 µg/mL (≈ 3.93 µM)	Activity (Mus musculus [1]): Active; ED90 (Staphylococcus aureus [9]): 0.25 mg/kg; Activity (Mus musculus [3]): Active; Activity (Mus musculus [6]): Active; Activity (Mus musculus [10]): Active; Activity (Mus musculus [8]): Active
COc1cc(CCNCCO[C@H]2[C@H](O[C@@H]3[C@@H](O)[C@H](N)C[C@H](N)[C@H]3O[C@H]3O[C@H](CO)[C@@H](O)[C@H](O)[C@H]3N)O[C@H](CO)[C@H]2O[C@H]2O[C@@H](CN)[C@@H](O)[C@H](O)[C@H]2N)cc(OC)c1	5 µg/mL (≈ 6.08 µM)	10 µg/mL (≈ 12.2 µM)	
NC[C@@H]1O[C@H](O[C@H]2[C@@H](OCCNc3cccc(O)c3)[C@H](O[C@@H]3[C@@H](O)[C@H](N)C[C@H](N)[C@H]3O[C@H]3O[C@H](CO)[C@@H](O)[C@H](O)[C@H]3N)O[C@@H]2CO)[C@H](N)[C@@H](O)[C@@H]1O	2 µg/mL (≈ 2.66 µM)	12 µg/mL (≈ 16 µM)	
NC[C@@H]1O[C@H](O[C@H]2[C@@H](OCCNCCN3C(=O)c4cccc5cccc(c45)C3=O)[C@H](O[C@@H]3[C@@H](O)[C@H](N)C[C@H](N)[C@H]3O[C@H]3O[C@H](CO)[C@@H](O)[C@H](O)[C@H]3N)O[C@@H]2CO)[C@H](N)[C@@H](O)[C@@H]1O	10 µg/mL (≈ 11.3 µM)	> 40 µg/mL	
